KCNQ1 act = potentiators or activators of human KCNQ1 potassium channel. P51787. CHO-K1 KCNQ1, thallium flux FluxOR fluorescence; hits give high values. B-score at 10 µM. hit rate 0.35% among 310,000;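 active = fluorescence ratio B-score, a plate-corrected score, at least three library SD, with initial intensity B-score within 5 SD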
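Material: CHO-K1 cells stably expressing KCNQ1. Medium: assay buffer for compound exposure, DMSO matched across wells. Reagent: K+/Tl+ depolarizing stimulus. Compound dosing: single-concentration screen. Times: 37 °C overnight plating, 90-min dark dye load, 20-min compound pretreatment. Technique: FluxOR Tl+ flux fluorescence.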
KCNK3 inh = human KCNK3 channel inhibition, primary screen | CHO-KCNK3 thallium flux, FluxOR fluorescence; hits give low values | hit rate 0.84% among 340,000 | AID 602410 | O14649 | B-score at 10 µM;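 active = B-score under library mean minus 4 SD, starting fluorescence ratio at most library mean plus 5 SD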;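 also: more negative B-score means stronger inhibition of thallium flux through KCNK3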
KCNQ1 inh = inhibitors of human KCNQ1 potassium channel; B-score at 10 µM; CHO-K1 KCNQ1, FluxOR thallium flux fluorescence; hits give high values; hit rate 1.3% among 310,000; P51787;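 active = compounds whose thallium flux B-score, printed positive for inhibition, exceeds three library SD while starting fluorescence stays within three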;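 also: channel opened by potassium depolarization with thallium stimulus after 20 min compound exposure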
Kir21 block = inhibitors of mouse Kir2.1 inward-rectifier potassium channel. P35561. HEK293-Kir2.1, FluxOR thallium flux fluorescence; hits give low values. B-score at 10 µM. hit rate 0.85% among 310,000. AID 1672;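 active = fluorescence ratio B-score at or below minus 3 SD of library scores, with starting-brightness B-score within 2 SD, cut at about -4.2 in these data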;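 also: channel flux triggered by added potassium and thallium sulfate stimulus; B-score of peak minus minimum fluorescence over baseline after thallium stimulus; more negative B-score means stronger Kir2.1 block with less thallium influx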
Target sequence (P35561 whole entry, looked up): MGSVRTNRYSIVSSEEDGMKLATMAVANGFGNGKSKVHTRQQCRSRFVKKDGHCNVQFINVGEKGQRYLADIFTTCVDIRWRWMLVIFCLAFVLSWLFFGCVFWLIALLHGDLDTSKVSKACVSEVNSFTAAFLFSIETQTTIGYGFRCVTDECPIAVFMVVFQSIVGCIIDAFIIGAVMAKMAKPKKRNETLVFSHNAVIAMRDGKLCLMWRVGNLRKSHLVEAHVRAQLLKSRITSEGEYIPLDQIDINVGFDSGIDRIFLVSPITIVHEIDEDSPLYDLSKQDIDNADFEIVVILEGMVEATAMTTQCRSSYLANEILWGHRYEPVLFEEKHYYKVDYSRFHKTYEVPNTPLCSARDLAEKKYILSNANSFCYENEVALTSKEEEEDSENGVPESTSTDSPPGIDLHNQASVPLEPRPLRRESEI
KCNK9 inh = inhibitors of human KCNK9 two-pore domain potassium channel; Q9NPC2; HEK293 KCNK9, FluxOR thallium flux fluorescence; hits give low values; B-score at 10 µM; hit rate 1.2% among 310,000; AID 488922;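 active = ratio B-score over 3 SD below the library mean, with starting fluorescence within 5 SD of its mean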;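 also: negative B-score means less thallium flux so channel inhibition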
hERG rescue = shields human hERG channel from block by proarrhythmic agents. hit rate 0.51% among 310,000. CHO-hERG, FluxOR thallium flux, dofetilide IC70 present. activation (rescue from dofetilide block), less the hit threshold, % at 10 µM. Q12809;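 active = activation above the mean of controls blocked by dofetilide plus 5 SD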;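 also: thallium influx through hERG after potassium depolarization seen as dye fluorescence rise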
KCNK9 block conf = confirmation of human KCNK9 potassium channel inhibitors. shares compounds with KCNK9 inh. HEK293 KCNK9 cells, FluxOR thallium flux fluorescence. inhibition, % at 10 µM. hit rate 43% among 4,900. AID 492992;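 active = thallium signal inhibited by more than 5 SD of the compound-free buffer control wells, on both duplicate plates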;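 also: 0% = assay buffer control wells without compound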
Kir2-1 spec = mouse Kir2.1 off-target activity of KCNK9 modulators | AID 492993 | shares compounds with KCNK9 inh | hit rate 4% among 4,900 | inhibition, % at 10 µM | Kir2.1 cells, FluxOR thallium flux fluorescence;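 active = thallium signal drop more than 5 SD beyond the mean of the no-compound control wells, seen in both duplicate plates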;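 also: signal is fluorescence rise after thallium addition divided by baseline fluorescence; plate controls were assay buffer only for no effect and full block by chlorpromazine control for full effect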
KCNK9 uninduced = second counter-screen for KCNK9 modulators: effect in non-induced cells. hit rate 40% among 4,900. AID 492997. inhibition, % at 10 µM. non-induced KCNK9-HEK293, FluxOR thallium flux. shares compounds with KCNK9 inh;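 active = thallium signal drop beyond 5 SD of the untreated control mean, on both duplicate plates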;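 also: plate controls were buffer only IC0 wells for no effect and SID17386958 at its maximal inhibitory level for full effect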
Active calls of the source: *; i = inactive; / = not tested or not shown. An excerpt weighted towards active compounds, which were near 3.7% of everything screened.

SMILES	KCNQ1 act	KCNK3 inh	KCNQ1 inh	Kir21 block	KCNK9 inh	hERG rescue	KCNK9 block conf	Kir2-1 spec	KCNK9 uninduced
Cc1ccc(N=C(NOCc2ccc(Cl)cc2Cl)c2nonc2N)c(C)c1	i	i	i	0.26	-16*	-3	77%*	i	46%*
CC(=O)c1ccc(OCc2cc(C(=O)N(C)CCOc3ccc(C)cc3)no2)cc1	i	i	i	-1.3	i	-9	/	/	/
Cc1cc(-c2nn(-c3ccccc3F)cc2CN2CCN(c3ccccn3)CC2)c(C)s1	i	i	i	1	i	-7	i	i	i
COc1ccc(N2CCN(Cc3cc4c(cc3O)CCC4)CC2)cc1	i	i	i	2.6	i	-16	/	/	/
Cc1c(C)c(C)c(C(=O)c2ccc(NC(=O)c3ccccc3C(=O)O)cc2)c(C)c1C	i	i	i	1.3	i	-12	i	i	i
Clc1ccc(-c2ccc(CN3CCCCC3)o2)cc1	i	i	i	0.08	i	-8	/	/	/
O=C(OCCOc1ccccc1F)c1cccc(S(=O)(=O)N2CCOCC2)c1	/	i	/	/	/	/	/	/	/
CC(=O)N(CCC(Cc1ccccc1)c1ccc2c(c1)OCO2)Cc1ccccc1F (stereo not given)	i	i	6*	-0.62	-16*	-6	28%*	i	i
Cc1ccc(CN2CCN(/N=C/C=C/c3ccccc3[N+](=O)[O-])CC2)cc1	i	i	i	-0.78	i	-10	i	i	i
Cn1cc(/C=N/n2cnc3sc4c(c3c2=O)CCCC4)c2ccccc21	i	i	i	0.01	i	-14	i	i	i
Cc1csc(NC(=O)c2cc(-c3ccccc3)nc3ccccc23)n1	i	i	i	0.28	-9.8*	-12	42%*	i	40%*
O=C(Nc1nnc(C2CC2)s1)c1cc(-c2ccccc2)nn1-c1ccccc1	i	i	i	-0.18	-9.4*	-6	30%*	i	i
OC1(C#CCCN2CCCCC2)c2ccccc2-c2ccccc21	i	i	i	0.06	i	3	/	/	/
Cc1ccc(S(=O)(=O)NC(=O)N(C)C2CCCCC2)cc1	i	i	i	1.2	i	-4	/	/	/
CCOc1cc(C#N)ccc1OCC(=O)N1CCN(C(=O)c2cccs2)CC1	/	i	/	/	/	/	/	/	/
CNc1ccc(C(=O)c2ccccc2C(=O)O)cc1[N+](=O)[O-]	i	i	i	0.19	i	-9	/	/	/
O=C(C1CCC1)N1CCN(S(=O)(=O)c2ccc(Br)cc2Cl)CC1	i	i	i	-0.43	i	-15	/	/	/
O=C(CSc1nnc(NC2CCCCC2)s1)N1CCOCC1	/	i	/	/	/	/	/	/	/
Cc1csc(NC(=O)CSc2nc3ccccc3c3c2CCCC3)n1	i	i	i	1.6	i	-1	i	i	i
Cc1ccsc1C(=O)C1CCCN(Cc2cc(F)ccc2-n2cccn2)C1 (stereo not given)	i	i	i	-0.6	i	-11	i	i	i
CC1CCN(C(=O)c2ccc3c(Cl)c4c(nc3c2)CCCC4)CC1	i	i	i	0.98	i	-7	i	i	i
COc1cccc(/C=C(/C(=O)OCC(=O)NC2CCCC(C)C2C)c2ccccc2)c1 (stereo not given)	i	i	10*	-0.16	-9.3*	-30	43%*	i	44%*

Source: PubChem BioAssay
